Compounds with a hit are over-represented: about 1.3% of the library has one in this group of screens.
sPLA2-III inh – Inhibits HGIII-sPLA2 liposome hydrolysis, primary screen. 370,000 tested, 0.56% active. QFRET BODIPY PC-A2 liposome hydrolysis, fluorescence. inhibition, % at 12.2 µM. Q9NZ20;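 active = inhibition above mean plus 3 SD of compounds lying within the high and low control bounds, cut at about 19% in these data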;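 also: 0% = median of test compound wells and 100% = no enzyme DMSO wells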
Target sequence (Q9NZ20 whole entry, looked up): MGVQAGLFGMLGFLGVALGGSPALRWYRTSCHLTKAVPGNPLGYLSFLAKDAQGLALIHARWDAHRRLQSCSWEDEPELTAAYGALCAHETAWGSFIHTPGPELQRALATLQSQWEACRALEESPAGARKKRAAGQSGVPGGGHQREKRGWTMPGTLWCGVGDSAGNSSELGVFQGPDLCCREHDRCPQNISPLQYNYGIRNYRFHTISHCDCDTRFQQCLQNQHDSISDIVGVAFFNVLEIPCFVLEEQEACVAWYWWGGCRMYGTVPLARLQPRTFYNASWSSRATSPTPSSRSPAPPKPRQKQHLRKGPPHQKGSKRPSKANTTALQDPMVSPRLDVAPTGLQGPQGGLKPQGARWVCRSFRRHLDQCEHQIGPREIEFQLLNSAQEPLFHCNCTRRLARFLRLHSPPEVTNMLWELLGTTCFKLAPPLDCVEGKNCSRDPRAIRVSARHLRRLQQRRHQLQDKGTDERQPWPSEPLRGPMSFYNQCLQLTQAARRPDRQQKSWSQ
TAG inh – reduces triacylglycerol accumulation in H9c2 cells. Nile Red lipid (TAG) fluorescence; cells loaded with 200 µM oleic acid. inhibition, % at 12.5 µM. 230,000 tested, 0.66% active;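 active = pattern-corrected inhibition of lipid staining of at least 50% with the nuclear-stain viability signal not falling by more than 50%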;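 also: 0% = DMSO wells and 100% = triacsin C control wells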
MT1-MMP act inh – blocks activation of human MT1-MMP. P50281. HT1080 RFP-PRO-GFP cells, GFP/RFP ratio fluorescence, overnight; percent of plate control window, DMSO zero. GFP/RFP ratio change, % at 20 µM. 360,000 tested, 0.061% active. AID 651647;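 active = GFP/RFP ratio change of at least 30% with cell ATP level not reduced by more than half and red fluorescence within 50% of control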
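Assay system – RFP-PRO-GFP reporter HT1080 cells · Compound dosing – single dose of 20 µM compound, 1% DMSO final · Incubation – overnight compound exposure at 37 °C · Measure – GFP/RFP fluorescence ratio · Benchmarks – DMSO wells and RFP-L50D-GFP cells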
Efflux pump inh – blocks antifungal efflux pumps in multiplex yeast assay | AID 485275 | inhibition, % at 10 µM | 330,000 tested, 0.44% active | S. cerevisiae Candida pump triplex, Nile Red efflux;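 active = plate passing quality check with inhibition over a set limit, or well fluorescence over plate mean plus 4 SD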;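 also: Nile Red retained in pooled yeast measured as flow cytometry median fluorescence; 0% = buffer negative control and 100% = Enniatin B positive control; higher means more Nile Red kept so more efflux inhibition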
Yeast cmpd fluor – compound fluorescence in yeast efflux pump counter-screen; AID 588517; 1,700 tested, 4% active; S. cerevisiae AD/pABC3, flow cytometry; shares compounds with Efflux pump inh; fluorescence ratio to DMSO, % at 10 µM;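 active = fluorescence ratio to DMSO above its plate's cutoff, the plate mean ratio plus 5 SD, cut at about 210% in these data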;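 also: unstained yeast with no Nile Red so the signal is compound autofluorescence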
Mdr1 pump inh – inhibitors of Candida albicans Mdr1 efflux pump; S. cerevisiae AD/CaMDR1, Nile Red efflux, flow cytometry; shares compounds with Efflux pump inh; 1,700 tested, 1% active; inhibition, % at 10 µM; in the data active = inhibition above about 26%;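 also: 0% = DMSO vehicle and 100% = reference inhibitor; higher means more Nile Red retained so more efflux inhibition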
CaCdr2 efflux inh – Candida Cdr2 efflux pump inhibition | Nile Red retention ratio vs DMSO, % at 10 µM | S. cerevisiae AD/CaCDR2, Nile Red retention, flow cytometry | shares compounds with Efflux pump inh | 1,700 tested, 4% active; in the data active = Nile Red retention ratio vs DMSO above about 190%;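 also: higher ratio means more blocking of Cdr2 efflux of the dye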
CaCdr1 efflux inh – blocks the Candida albicans Cdr1 efflux pump in yeast. shares compounds with Efflux pump inh. S. cerevisiae AD/CaCDR1, Nile Red efflux, flow cytometry. inhibition, % at 10 µM. 1,700 tested, 1% active;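 active = inhibition above the screen-wide mean plus twice its standard deviation, cut at about 32% in these data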
Active calls of the source: *; · = no result shown.

SMILES	sPLA2-III inh	TAG inh	MT1-MMP act inh	Efflux pump inh	Yeast cmpd fluor	Mdr1 pump inh	CaCdr2 efflux inh	CaCdr1 efflux inh
CC1CCC(C(C)C)C(OC(=O)Cn2c(-c3ccccc3)[n+](C)c3ccccc32)C1 (configuration not stated)	-12	·	-25	0	·	·	·	·
O=C(C1CCC1)N1CCc2cc(S(=O)(=O)N3CCN(c4ccccc4F)CC3)ccc21	4	·	·	·	·	·	·	·
CC1CC(C)CN(c2ncc3c(n2)CC(c2ccc(Cl)cc2)CC3=O)C1 (configuration not stated)	14	·	-5	6.7*	111	0	112	0
Cc1[nH]c2ccccc2c1C(=O)C(C)OC(=O)c1ccc([N+](=O)[O-])o1 (configuration not stated)	-11	81	5	0.4*	88	0	104	0
Nc1nonc1-n1nnc(C(=O)N/N=C/c2ccccc2Cl)c1CSc1ccccc1	-8	-2	3	0	·	·	·	·
O=S(=O)(c1ccc(S(=O)(=O)N(Cc2ccccc2)Cc2ccco2)cc1)N1CCCC1	4	·	5	0	·	·	·	·
CC(C)(C)N(Cc1ccc2c(c1)OCO2)C(=O)/C=C\S(=O)c1ccccc1 (configuration not stated)	-3	83*	6	·	·	·	·	·
Cc1ccc(NC(=O)Cn2cc(C=O)c3ccccc32)cc1	-13	-24	-3	0	·	·	·	·
NS(=O)(=O)c1ccc(CCNC(=O)Nc2ccc(Cl)c(Cl)c2)cc1	-39	·	0	1.4*	183	0	101	0
CC(C)(C)c1nnc(NC(=O)c2ccc3c(c2)OCO3)s1	-1	·	4	0	·	·	·	·
C[C@H]1[C@@H](OC(=O)Nc2ccccc2C(F)(F)F)CC[C@@]23CCCN2C(=O)CCC[C@@H]13	5	·	·	·	·	·	·	·
O=C(CN(c1ccc(Cl)c(C(F)(F)F)c1)S(=O)(=O)c1ccccc1)N1CCOCC1	-11	-6	-5	0.7*	102	0	99	0
CCn1c(SCC(=O)c2ccc(C)cc2)nnc1-c1ccncc1	-12	·	2	8.2*	114	0	114	0
CC(=O)NCCOc1nc(N(C)C)nc(N2CCOCC2)n1	1	0	-4	0.5*	95	0	112	0
O=C(Cn1nc(-c2ccc(F)cc2)ccc1=O)Nc1ccc(C(=O)NC2CC2)cc1	0	·	-1	0.4*	81	0	89	0
CCOC(=O)c1c(-c2ccccc2)csc1NC(=O)CCN1C(=O)c2ccccc2C1=O	1	-9	-2	0	·	·	·	·
CN(CC(=O)Nc1sccc1C(N)=O)S(=O)(=O)c1ccc(Cl)cc1	5	3	1	0	·	·	·	·
CCc1ccc(S(=O)(=O)NC(=S)NC2CCCCC2)cc1	19	-12	-4	0	·	·	·	·
COc1ccc(-c2nc3ccccc3c(=O)n2CCOc2ccc(C)cc2C)cc1	3	·	-5	0.7*	103	0	112	0
COc1ccccc1CN(Cc1cc2cc3c(cc2[nH]c1=O)OCCO3)Cc1nnnn1Cc1ccco1	1	·	-20	1.4*	100	0	107	0
Nc1nonc1-n1nnc(C(=O)N/N=C/c2ccccc2Cl)c1COc1ccc(F)cc1	-14	3	1	0	76	0	93	0
CSCCC(NC(=O)c1ccccc1Cl)C(=O)N(C)Cc1cccs1 (configuration not stated)	2	-5	-4	5.5*	101	0	106	0
O=C(O)C(c1ccccc1)N1C(=O)/C(=C\c2ccc(O)c(O)c2)SC1=S (configuration not stated)	-30	·	6	2.0*	116	0	125	0
Clc1ccc(Oc2nc(N3CCOCC3)nc(N3CCOCC3)n2)cc1	1	38	-1	0	·	·	·	·
Cc1cc(C)cc(OC(C)C(=O)Nc2ccccc2C(=O)NCc2cccnc2)c1 (configuration not stated)	-9	·	-7	0	·	·	·	·
CCCC1=Nc2cc(C(=O)NCCCOC(C)C)ccc2Sc2ccccc21	-30	40	13	3	·	·	·	·
O=C1NC(=Nc2cccc(O)c2)S/C1=C\c1cccc([N+](=O)[O-])c1	-22	·	2	0	·	·	·	·
O=C(Cc1ccccc1[N+](=O)[O-])Nc1ccc2c(c1)OCO2	4	0	2	1.3*	103	0	89	0

High-throughput results (PubChem BioAssay)
